Data reported in ChEMBL document CHEMBL3102702, “Protein kinase and HDAC inhibitors from the endophytic fungus Epicoccum nigrum” (J Nat Prod, 2014).

target: Focal adhesion kinase 1 (Homo sapiens, UniProt Q05397); assay: Inhibition of FAK (unknown origin); settings: not given

Compound | IC50 [µM]
Cc1c(O)c(O)c(O)c2c1COC2=O | 7.52
Cc1c(O)c(O)c(O)c(C=O)c1-c1cc2c(C=O)c(C)c(O)c(O)c2o1 | 0.8

target: Protein deacetylase HDAC6 (Homo sapiens, UniProt Q9UBN7); assay: Inhibition of recombinant HDAC6 (unknown origin) using Fluor-de-Lys-SIRT1 as substrate by fluorescence assay; settings: not given

Compound | IC50 [µM]
Cc1c(O)c(O)c(O)c(C=O)c1-c1cc2c(C=O)c(C)c(O)c(O)c2o1 | 6.5

target: ALK tyrosine kinase receptor (Homo sapiens, UniProt Q9UM73); assay: Inhibition of ALK (unknown origin); settings: not given

Compound | IC50 [µM]
Cc1c(O)c(O)c(O)c2c1COC2=O | 5.02
Cc1c(O)c(O)c(O)c(C=O)c1-c1cc2c(C=O)c(C)c(O)c(O)c2o1 | 0.25

target: Histone deacetylase; assay: Inhibition of HDAC in human K562 cell extract using Fluor-de-Lys deacetylase as substrate preincubated for 45 mins measured after 15 mins by fluorescence assay; assay type: protein assay; settings: not given

Compound | IC50 [µM]
Cc1c(O)c(O)c(O)c(C=O)c1-c1cc2c(C=O)c(C)c(O)c(O)c2o1 | 14.2

target: Histone deacetylase 1 (Homo sapiens, UniProt Q13547); assay: Inhibition of recombinant HDAC1 (unknown origin) using Fluor-de-Lys-SIRT1 as substrate by fluorescence assay; settings: not given

Compound | IC50 [µM]
Cc1c(O)c(O)c(O)c(C=O)c1-c1cc2c(C=O)c(C)c(O)c(O)c2o1 | 8.8

target: Histone deacetylase 8 (Homo sapiens, UniProt Q9BY41); assay: Inhibition of recombinant HDAC8 (unknown origin) using Fluor-de-Lys-HDAC8 as substrate by fluorescence assay; settings: not given

Compound | IC50 [µM]
Cc1c(O)c(O)c(O)c(C=O)c1-c1cc2c(C=O)c(C)c(O)c(O)c2o1 | 2.1

target: Insulin-like growth factor 1 receptor (Homo sapiens, UniProt P08069); assay: Inhibition of IGF1R (unknown origin); settings: not given

Compound | IC50 [µM]
Cc1c(O)c(O)c(O)c2c1COC2=O | 0.56
Cc1c(O)c(O)c(O)c(C=O)c1-c1cc2c(C=O)c(C)c(O)c(O)c2o1 | 0.15

target: T1, Tyrosine-protein kinase receptor UFO (Homo sapiens, UniProt P30530); assay: Inhibition of AXL (unknown origin); settings: not given
T1 sequence (P30530 whole entry): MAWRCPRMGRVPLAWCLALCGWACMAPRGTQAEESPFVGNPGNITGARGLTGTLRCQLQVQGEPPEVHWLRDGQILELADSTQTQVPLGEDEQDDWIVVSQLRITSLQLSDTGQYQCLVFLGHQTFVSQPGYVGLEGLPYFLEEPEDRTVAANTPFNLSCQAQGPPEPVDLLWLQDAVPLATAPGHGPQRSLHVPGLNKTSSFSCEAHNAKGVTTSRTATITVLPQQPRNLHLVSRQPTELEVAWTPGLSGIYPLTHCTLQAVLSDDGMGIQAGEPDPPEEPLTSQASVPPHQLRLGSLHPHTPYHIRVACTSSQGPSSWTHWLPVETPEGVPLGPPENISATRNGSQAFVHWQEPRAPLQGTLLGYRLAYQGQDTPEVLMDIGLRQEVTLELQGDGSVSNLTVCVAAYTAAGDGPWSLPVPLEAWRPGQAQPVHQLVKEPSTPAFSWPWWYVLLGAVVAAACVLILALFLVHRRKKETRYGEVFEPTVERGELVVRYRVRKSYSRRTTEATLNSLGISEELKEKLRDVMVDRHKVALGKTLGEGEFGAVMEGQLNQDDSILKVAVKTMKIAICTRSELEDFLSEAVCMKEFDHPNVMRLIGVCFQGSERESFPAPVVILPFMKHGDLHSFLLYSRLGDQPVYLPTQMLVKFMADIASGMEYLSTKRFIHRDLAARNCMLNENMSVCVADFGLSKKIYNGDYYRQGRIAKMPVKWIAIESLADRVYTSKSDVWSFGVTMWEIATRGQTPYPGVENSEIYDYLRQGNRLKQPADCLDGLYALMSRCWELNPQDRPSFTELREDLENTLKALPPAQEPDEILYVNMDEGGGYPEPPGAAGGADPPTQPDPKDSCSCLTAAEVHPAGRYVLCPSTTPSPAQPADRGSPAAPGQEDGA

Compound | IC50 [µM]
Cc1c(O)c(O)c(O)c2c1COC2=O | 2.46
Cc1c(O)c(O)c(O)c(C=O)c1-c1cc2c(C=O)c(C)c(O)c(O)c2o1 | 0.22

target: T2, Serine/threonine-protein kinase Nek2 (Homo sapiens, UniProt P51955); assay: Inhibition of NEK2 (unknown origin); settings: not given
T2 sequence (P51955 whole entry): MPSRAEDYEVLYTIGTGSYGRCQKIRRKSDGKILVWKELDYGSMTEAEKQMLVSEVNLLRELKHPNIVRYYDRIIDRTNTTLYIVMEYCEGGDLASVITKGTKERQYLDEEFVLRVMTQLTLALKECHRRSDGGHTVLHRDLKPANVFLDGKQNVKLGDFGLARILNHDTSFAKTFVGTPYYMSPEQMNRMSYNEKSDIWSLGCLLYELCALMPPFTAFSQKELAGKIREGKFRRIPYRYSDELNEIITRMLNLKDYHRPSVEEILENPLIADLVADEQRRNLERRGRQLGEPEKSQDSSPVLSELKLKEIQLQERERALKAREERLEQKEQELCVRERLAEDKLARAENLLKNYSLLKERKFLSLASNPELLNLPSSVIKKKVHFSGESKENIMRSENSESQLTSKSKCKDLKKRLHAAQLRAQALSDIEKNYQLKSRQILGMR

Compound | IC50 [µM]
Cc1c(O)c(O)c(O)c2c1COC2=O | 6.55
Cc1c(O)c(O)c(O)c(C=O)c1-c1cc2c(C=O)c(C)c(O)c(O)c2o1 | 3.78

target: Vascular endothelial growth factor receptor 2 (Homo sapiens, UniProt P35968); assay: Inhibition of VEGFR2 (unknown origin); settings: not given

Compound | IC50 [µM]
Cc1c(O)c(O)c(O)c2c1COC2=O | 5.96
Cc1c(O)c(O)c(O)c(C=O)c1-c1cc2c(C=O)c(C)c(O)c(O)c2o1 | 0.39

target: RAC-alpha serine/threonine-protein kinase (Homo sapiens, UniProt P31749); assay: Inhibition of AKT1 (unknown origin); settings: not given

Compound | IC50 [µM]
Cc1c(O)c(O)c(O)c2c1COC2=O | 23.2
Cc1c(O)c(O)c(O)c(C=O)c1-c1cc2c(C=O)c(C)c(O)c(O)c2o1 | 4.07

target: Serine/threonine-protein kinase N1 (Homo sapiens, UniProt Q16512); assay: Inhibition of PRK1 (unknown origin); settings: not given

Compound | IC50 [µM]
Cc1c(O)c(O)c(O)c2c1COC2=O | 18.6
Cc1c(O)c(O)c(O)c(C=O)c1-c1cc2c(C=O)c(C)c(O)c(O)c2o1 | 9

target: T3, NUAK family SNF1-like kinase 1 (Homo sapiens, UniProt O60285); assay: Inhibition of ARK5 (unknown origin); settings: not given
T3 sequence (O60285 whole entry): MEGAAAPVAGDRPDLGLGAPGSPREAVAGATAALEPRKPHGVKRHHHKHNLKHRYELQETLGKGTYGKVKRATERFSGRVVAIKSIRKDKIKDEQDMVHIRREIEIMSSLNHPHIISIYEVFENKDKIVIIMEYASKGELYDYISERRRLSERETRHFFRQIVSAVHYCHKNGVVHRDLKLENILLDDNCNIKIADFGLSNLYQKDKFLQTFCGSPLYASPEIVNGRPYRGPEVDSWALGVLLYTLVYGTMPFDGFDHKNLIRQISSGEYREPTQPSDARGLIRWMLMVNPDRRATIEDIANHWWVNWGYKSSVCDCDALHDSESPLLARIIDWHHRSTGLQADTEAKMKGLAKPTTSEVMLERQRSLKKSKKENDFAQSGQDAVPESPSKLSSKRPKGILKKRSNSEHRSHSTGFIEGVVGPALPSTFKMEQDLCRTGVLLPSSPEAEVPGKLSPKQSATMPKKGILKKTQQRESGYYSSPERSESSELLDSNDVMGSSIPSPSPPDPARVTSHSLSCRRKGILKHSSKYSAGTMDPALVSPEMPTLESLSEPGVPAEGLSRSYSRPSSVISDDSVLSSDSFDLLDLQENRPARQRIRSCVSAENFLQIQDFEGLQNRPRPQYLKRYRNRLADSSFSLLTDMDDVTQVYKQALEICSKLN

Compound | IC50 [µM]
Cc1c(O)c(O)c(O)c2c1COC2=O | 10
Cc1c(O)c(O)c(O)c(C=O)c1-c1cc2c(C=O)c(C)c(O)c(O)c2o1 | 3.77

target: Histone deacetylase 11 (Homo sapiens, UniProt Q96DB2); assay: Inhibition of recombinant HDAC11 (unknown origin) using Fluor-de-Lys-SIRT1 as substrate by fluorescence assay; settings: not given

Compound | IC50 [µM]
Cc1c(O)c(O)c(O)c(C=O)c1-c1cc2c(C=O)c(C)c(O)c(O)c2o1 | 12.9

target: Aurora kinase B (Homo sapiens, UniProt Q96GD4); assay: Inhibition of aurora-B (unknown origin); settings: not given

Compound | IC50 [µM]
Cc1c(O)c(O)c(O)c2c1COC2=O | 8.69
Cc1c(O)c(O)c(O)c(C=O)c1-c1cc2c(C=O)c(C)c(O)c(O)c2o1 | 7.29

test system: Raji; assay: Antiproliferative activity against human Raji cells assessed as growth inhibition at 25 uM after 72 hrs; assay type: functional; settings: read-out: GI
Summary of the method: (§1)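 RAJI and U-937 cells from ATCC, grown in RPMI 1640 with 10% heat-inactivated fetal calf serum and 1% antibiotic–antimycotic at 37 °C, humid 5% CO2. Treated 72 h; DMSO-treated cells as negative control; proliferation measured by a previously described method.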

Compound | inhibition of growth at 25 µM [%]
Cc1c(O)c(O)c(O)c(C=O)c1-c1cc2c(C=O)c(C)c(O)c(O)c2o1 | 55

target: Polyamine deacetylase HDAC10 (Homo sapiens, UniProt Q969S8); assay: Inhibition of recombinant HDAC10 (unknown origin) using Fluor-de-Lys-SIRT1 as substrate by fluorescence assay; settings: not given

Compound | IC50 [µM]
Cc1c(O)c(O)c(O)c(C=O)c1-c1cc2c(C=O)c(C)c(O)c(O)c2o1 | 8.1

test system: PBMC; assay: Cytotoxicity against PBMC (unknown origin) assessed as growth inhibition after 48 hrs; assay type: cell-based; settings: not given
Summary of the method: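 PBMCs isolated by a prior method, cultured in RPMI 1640 with 10% heat-inactivated FCS and 1% antibiotic–antimycotic at 37 °C, 5% CO2. Viability read after 48 h treatment, against DMSO-treated controls.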

Compound | Activity
Cc1c(O)c(O)c(O)c(C=O)c1-c1cc2c(C=O)c(C)c(O)c(O)c2o1 | Non-toxic

target: Serine/threonine-protein kinase Nek6 (Homo sapiens, UniProt Q9HC98); assay: Inhibition of NEK6 (unknown origin); settings: not given

Compound | IC50 [µM]
Cc1c(O)c(O)c(O)c2c1COC2=O | 13.6
Cc1c(O)c(O)c(O)c(C=O)c1-c1cc2c(C=O)c(C)c(O)c(O)c2o1 | 1.85

target: Serine/threonine-protein kinase pim-1 (Homo sapiens, UniProt P11309); assay: Inhibition of PIM1 (unknown origin); settings: not given

Compound | IC50 [µM]
Cc1c(O)c(O)c(O)c2c1COC2=O | 21.3
Cc1c(O)c(O)c(O)c(C=O)c1-c1cc2c(C=O)c(C)c(O)c(O)c2o1 | 4.44

target: Histone deacetylase 3 (Homo sapiens, UniProt O15379); assay: Inhibition of recombinant HDAC3 (unknown origin) using Fluor-de-Lys-SIRT1 as substrate by fluorescence assay; settings: not given

Compound | IC50 [µM]
Cc1c(O)c(O)c(O)c(C=O)c1-c1cc2c(C=O)c(C)c(O)c(O)c2o1 | 6.9

target: Proto-oncogene tyrosine-protein kinase Src (Homo sapiens, UniProt P12931); assay: Inhibition of SRC (unknown origin); settings: not given

Compound | IC50 [µM]
Cc1c(O)c(O)c(O)c2c1COC2=O | 3.56
Cc1c(O)c(O)c(O)c(C=O)c1-c1cc2c(C=O)c(C)c(O)c(O)c2o1 | 0.49

target: Serine/threonine-protein kinase PLK1 (Homo sapiens, UniProt P53350); assay: Inhibition of PLK1 (unknown origin); settings: not given

Compound | IC50 [µM]
Cc1c(O)c(O)c(O)c2c1COC2=O | 11.8
Cc1c(O)c(O)c(O)c(C=O)c1-c1cc2c(C=O)c(C)c(O)c(O)c2o1 | 6.31

target: Hepatocyte growth factor receptor (Homo sapiens, UniProt P08581); assay: Inhibition of wild type MET (unknown origin); settings: not given

Compound | IC50 [µM]
Cc1c(O)c(O)c(O)c2c1COC2=O | 8.63
Cc1c(O)c(O)c(O)c(C=O)c1-c1cc2c(C=O)c(C)c(O)c(O)c2o1 | 1.12

target: Dual specificity mitogen-activated protein kinase kinase 1 (Homo sapiens, UniProt Q02750); assay: Inhibition of wild type MEK1 (unknown origin); settings: not given

Compound | IC50 [µM]
Cc1c(O)c(O)c(O)c2c1COC2=O | > 100
Cc1c(O)c(O)c(O)c(C=O)c1-c1cc2c(C=O)c(C)c(O)c(O)c2o1 | > 30

test system: not listed separately; assay: Antiproliferative activity against human U937 cells assessed as growth inhibition at 25 uM after 72 hrs; assay type: functional; settings: U-937, 72 h, read-out: GI; summary of the method: as §1

Compound | inhibition of growth at 25 µM [%]
Cc1c(O)c(O)c(O)c(C=O)c1-c1cc2c(C=O)c(C)c(O)c(O)c2o1 | 30

target: Histone deacetylase 2 (Homo sapiens, UniProt Q92769); assay: Inhibition of recombinant HDAC2 (unknown origin) using Fluor-de-Lys-SIRT1 as substrate by fluorescence assay; settings: not given

Compound | IC50 [µM]
Cc1c(O)c(O)c(O)c(C=O)c1-c1cc2c(C=O)c(C)c(O)c(O)c2o1 | 9.1
